Rce1 inh: yeast Ras-converting enzyme inhibition; yeast membranes, quenched prenylated peptide cleavage fluorescence; calls only; 290,000 tested, 0.27% active;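 active = fall in fluorescence gain of 50% or more versus controls, with final raw signal at or below 3038400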;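 also: plate controls were neutral control wells for no effect and wells lacking membranes for full effect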
Target sequence (Q03530 whole entry, looked up): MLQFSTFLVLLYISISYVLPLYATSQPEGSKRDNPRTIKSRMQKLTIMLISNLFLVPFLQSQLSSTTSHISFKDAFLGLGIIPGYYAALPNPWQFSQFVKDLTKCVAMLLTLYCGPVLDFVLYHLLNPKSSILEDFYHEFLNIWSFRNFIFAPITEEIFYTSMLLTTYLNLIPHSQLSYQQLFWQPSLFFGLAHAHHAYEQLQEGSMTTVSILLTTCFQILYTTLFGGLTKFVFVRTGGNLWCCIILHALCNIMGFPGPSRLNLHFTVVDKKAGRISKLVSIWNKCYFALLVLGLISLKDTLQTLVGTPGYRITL
Platelet DG rel: modulates dense granule release in human platelets; human platelet-rich plasma, SFLLRN dense granule ATP release, luminescence; inhibition, %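 (compounds screened at 7.5 µM in platelet-rich plasma)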; 300,000 tested, 0.22% active; AID 1663;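 active = mean replicate score, as percent of positive control, at or above 50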
VLA-4 inh: inhibition in a human VLA-4 binding assay; P13612; inhibition, % (about 7 µM as worked out from the volumes in the protocol); VLA-4 expressing cells, ligand binding flow cytometry; 330,000 tested, 0.2% active; in the data active = inhibition above about 50%
TAAR1 agonist: human TAAR1 agonism; Q96RJ0; CHO RD-HGA16 TAAR1, Fluo-8 calcium fluorescence; vehicle wells 0%, saturating PEA agonist 100%; activation, % at 3 µM; 360,000 tested, 0.99% active; AID 624467;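 active = activation above the mean activation of all test compounds in the run plus 3 SD, cut at about 38% in these data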
Target sequence (Q96RJ0 whole entry, looked up): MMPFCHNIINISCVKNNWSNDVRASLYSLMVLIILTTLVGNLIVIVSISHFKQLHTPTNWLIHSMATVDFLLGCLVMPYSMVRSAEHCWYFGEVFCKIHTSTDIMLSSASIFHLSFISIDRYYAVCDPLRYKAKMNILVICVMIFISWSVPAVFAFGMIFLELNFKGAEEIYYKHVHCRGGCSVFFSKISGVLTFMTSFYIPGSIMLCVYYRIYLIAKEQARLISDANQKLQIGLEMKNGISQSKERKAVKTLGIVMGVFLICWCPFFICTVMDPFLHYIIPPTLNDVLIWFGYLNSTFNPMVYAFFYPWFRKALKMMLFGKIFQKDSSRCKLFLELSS
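Repeats: no replicates (n 1) | Material: CHO-derived RD-HGA16 cells with stable Gα16 and human TAAR1 | Technique: Kinetic Fluo-8 calcium fluorescence | Schedule: 17-24 h seeding, 75 min 37 °C dye, 30 min RT | Evaluation: % activation from peak over basal fluorescence ratio, DMSO-to-PEA scaled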
TAAR1 antagonist: antagonists of human TAAR1; CHO RD-HGA16 TAAR1, Fluo-8 calcium fluorescence, antagonist; inhibition, % at 3 µM; 360,000 tested, 1.5% active; AID 624466;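 active = inhibition above a per-plate cutoff, the mean inhibition of test compounds on that plate plus 3 SD, cut at about 49% in these data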;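 also: 0% = DMSO plus EC80 beta-PEA response and 100% = DMSO alone without agonist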
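Material: RD-HGA16 CHO cells with stable hTAAR1 and Gα16; Dosing: single nominal final test compound concentration of 3 µM; Schedule: seeding 17-24 h prior, 75-min 37 °C, 30-min RT dye loading; Detection: kinetic Fluo-8 calcium fluorescence measurement; Measure: % inhibition from peak post-agonist over basal fluorescence ratio; Benchmarks: vehicle and agonist controls.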
Numbers without * were called inactive. Only some compounds are listed: those with a hit (about 2.6% of all), similar ones and a draw of the others.

`Cc1cc(N2CCCC2)ccc1/C=C1\NC(=S)N(C)C1=O` gave Platelet DG rel 8.2, VLA-4 inh -82.8, TAAR1 agonist 51.4* and TAAR1 antagonist 32.3.
Screening CC1(C(=O)Nc2cnc3ccccc3c2)CCN1Cc1cc2ccccc2o1 (centres undefined) returned TAAR1 agonist 1.1 and TAAR1 antagonist 49.1*.
Cn1cc(CN(CCO)Cc2cccs2)c(-c2cccc(Cl)c2)n1 was read as Rce1 inh inactive, Platelet DG rel 57.5*, VLA-4 inh 1.5, TAAR1 agonist 2.0 and TAAR1 antagonist -1.2.
`CNC(=O)c1ccsc1NC(=O)c1ccc2c(c1)CCCC2` gave Rce1 inh inactive, Platelet DG rel 0.6, VLA-4 inh 35.1, TAAR1 agonist 3.4 and TAAR1 antagonist 51.4*.
COc1ccc(OC)c(NC(=O)c2nc(S(=O)(=O)Cc3ccccc3)ncc2Cl)c1 was read as Rce1 inh inactive, Platelet DG rel 22.7, VLA-4 inh 26.6, TAAR1 agonist 1.1 and TAAR1 antagonist 52.0*.
`CCC1(C)CN=C(c2ccccc2)NC1` (centres undefined) gave TAAR1 agonist 1.3 and TAAR1 antagonist -20.3.
For O=C(c1sc(N2CCOCC2)nc1-c1ccccc1)N1CCCCC1 the results were Rce1 inh inactive, Platelet DG rel 12.6, VLA-4 inh 5.1, TAAR1 agonist -0.7 and TAAR1 antagonist -5.1.
For CCN(CC(=O)Nc1ccc2c(c1)OCCO2)Cc1nc2cc(Cl)ccc2c(=O)[nH]1 the results were VLA-4 inh 0.0, TAAR1 agonist 10.2 and TAAR1 antagonist 12.0.
CCc1ccc(OCC(=O)Nc2ccc(S(=O)(=O)Nc3ccccn3)cc2)cc1 was read as Rce1 inh inactive, Platelet DG rel -8.9, VLA-4 inh 8.6, TAAR1 agonist 18.3 and TAAR1 antagonist -0.8.
O=C1C(=Cc2ccccn2)CCc2ccccc21 was read as TAAR1 agonist -1.6 and TAAR1 antagonist -5.6.
COc1ccc(Cl)cc1C(=O)OCC(=O)NCCNC(=O)COC(=O)c1cc(Cl)ccc1OC was read as Rce1 inh inactive, Platelet DG rel 40.7, VLA-4 inh -7.2, TAAR1 agonist 4.7 and TAAR1 antagonist -18.7.
For NS(=O)(=O)c1ccc(CCNS(=O)(=O)Cc2ccc(Cl)cc2)cc1 the results were Platelet DG rel -4.7, VLA-4 inh 9.0, TAAR1 agonist 1.1 and TAAR1 antagonist -6.3.
Screening O=C(CCCOC(=O)c1ccc(O)cc1O)c1ccc(Br)cc1 returned TAAR1 agonist 1.0 and TAAR1 antagonist 30.0.
Screening COc1ccc(CCNC(=O)c2cccc(S(=O)(=O)N3CCc4ccccc4C3)c2)cc1 returned VLA-4 inh 4.5, TAAR1 agonist 7.9 and TAAR1 antagonist 48.9*.
For COc1ccc(C(=O)Nc2c(N)nc(SCC(=O)N3CCC(C)CC3)[nH]c2=O)cc1 the results were Rce1 inh inactive, Platelet DG rel -6.8, VLA-4 inh 8.8, TAAR1 agonist 0.8 and TAAR1 antagonist -21.8.
For Cc1ccc(CN2CCC(C)(Oc3ccc(Cl)cc3)C2)cc1 (centres undefined) the results were TAAR1 agonist 1.4 and TAAR1 antagonist -25.4.
For Cc1cc(Cl)c2oc(C(=O)N3CCN(C(=O)c4ccco4)CC3)c(C)c2c1 the results were Rce1 inh active, Platelet DG rel 19.7, VLA-4 inh 11.7, TAAR1 agonist 1.8 and TAAR1 antagonist -5.8.
CC(CC12CC3CC(CC(C3)C1)C2)NCc1ccccc1O (centres undefined) was read as Rce1 inh inactive, Platelet DG rel 3.3, VLA-4 inh 6.8, TAAR1 agonist 39.0* and TAAR1 antagonist 0.6.
CCOc1cccnc1Sc1ccccc1 was read as Rce1 inh inactive, Platelet DG rel -7.0, VLA-4 inh 0.5, TAAR1 agonist 7.6 and TAAR1 antagonist -15.9.
For O=C(c1ccc(Cl)c(Cl)c1)N1CCN(c2ccccn2)CC1 the results were Rce1 inh inactive, Platelet DG rel 7.4, VLA-4 inh -4.9, TAAR1 agonist 3.8 and TAAR1 antagonist 10.4.
For CCOC(=O)C1=C(Cc2ccc(F)cc2)C(=O)c2ccccc2C1=O the results were Rce1 inh inactive, Platelet DG rel 17.4, VLA-4 inh inactive, TAAR1 agonist 30.8 and TAAR1 antagonist 51.9*.
CCO[C@H]1OC(C(=O)NCc2nc3ccccc3[nH]2)=C[C@@H](c2ccccc2)[C@@H]1CCCO was read as Rce1 inh inactive, Platelet DG rel 5.3, VLA-4 inh 12.7, TAAR1 agonist 9.7 and TAAR1 antagonist 27.8.
Screening CCS(=O)(=O)c1ncc(Cl)c(C(=O)Nc2ccc(S(=O)(=O)N(C)c3ccccc3)cc2)n1 returned Rce1 inh inactive, Platelet DG rel 6.8, VLA-4 inh -7.1, TAAR1 agonist 5.5 and TAAR1 antagonist 56.2*.
Screening Cc1ccc(Cl)cc1N1CCN(C(=O)CCS(=O)(=O)c2ccc3c(c2)NC(=O)CO3)CC1 returned Rce1 inh inactive, Platelet DG rel -15.4, VLA-4 inh -9.2, TAAR1 agonist 15.8 and TAAR1 antagonist 63.3*.
For O=[N+]([O-])c1ccccc1C(=Nc1ccccc1)c1c(O)cc(O)cc1O the results were TAAR1 agonist 0.3 and TAAR1 antagonist -8.7.
Screening Cc1ccc(S(=O)(=O)N2[C@@H](c3ccc(Cl)cc3)C(C(=O)O)=CC[C@H]2c2ccc(C(C)C)cc2)cc1 returned VLA-4 inh 6.0, TAAR1 agonist 22.7 and TAAR1 antagonist 46.9.
For O=C(Nc1cccnc1)C1CC(=O)N(c2ccc(F)cc2)C1 (centres undefined) the results were Rce1 inh inactive, Platelet DG rel -1.3, VLA-4 inh -2.4, TAAR1 agonist 3.6 and TAAR1 antagonist 0.4.
For COc1ccc(C2=Nc3ccccc3NC(=O)C2N(CCc2ccccc2)C(=O)c2cccs2)cc1 (centres undefined) the results were TAAR1 agonist 44.0* and TAAR1 antagonist 35.2.
Screening COC(=O)c1ccc(NC(=S)NC(=O)c2cc(-c3ccccc3)nc3ccccc23)cc1 returned Rce1 inh inactive, Platelet DG rel -2.3, VLA-4 inh 5.4, TAAR1 agonist 5.2 and TAAR1 antagonist 9.6.
Cn1c(=O)oc2cc(S(=O)(=O)NC3CCN(Cc4ccccc4)CC3)ccc21 was read as Rce1 inh inactive, Platelet DG rel 52.1*, VLA-4 inh -3.3, TAAR1 agonist 2.5 and TAAR1 antagonist -14.4.
O=C(COC(=O)CCS(=O)(=O)c1ccc(F)cc1)NC1CCCCC1 was read as VLA-4 inh 2.0, TAAR1 agonist -0.1 and TAAR1 antagonist -12.5.
For Nc1nonc1-n1nnc(C(=O)N/N=C/c2cccnc2)c1-c1ccccc1 the results were Rce1 inh inactive, Platelet DG rel 4.5, VLA-4 inh -4.7, TAAR1 agonist 15.4 and TAAR1 antagonist -21.5.

Screens as filed in PubChem BioAssay.
